Assays:
MCF7 = experiment: Antiproliferative activity against human MCF7 cells after 72 hrs by MTT assay; format: functional, cell-based; details: MCF7, 72 h
How it was run: (§1)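 MTT: cells seeded at 1500–4000 per well, grown 24 h, then given serial dilutions (1% DMSO final) for 72 h at 37 °C. MTT was added for 4 h, formazan dissolved in DMSO and absorbance read at 490 nm. Three separate experiments in triplicate; IC50 is the concentration giving 50% cell death versus control.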

[1] = Antiproliferative activity against human HCT116 cells after 72 hrs by MTT assay; format: functional, cell-based; details: HCT-116, 72 h; how it was run: as §1
A549 = experiment: Antiproliferative activity against human A549 cells after 72 hrs by MTT assay; format: functional, cell-based; details: A549, 72 h; how it was run: as §1
[2] = Antiproliferative activity against human U87MG cells after 72 hrs by MTT assay; format: functional, cell-based, U-87MG ATCC; details: U-87 MG; how it was run: as §1

SMILES | IC50 (MCF7) [µM] | IC50 (A549) [µM] | IC50 [1] [µM] | IC50 [2] [µM]
COc1cc2nc(-c3cccc(C(=O)O)c3)nc(N3CCOCC3)c2cc1OC | > 20 |  | 12.5 | 
COCCOc1cc2nc(-c3cc(OC)cc(C(N)=O)c3)nc(N3CCOCC3)c2cc1OC | > 20 |  | 2.7 | 
COc1cc2nc(-c3ccc(O)c(C(N)=O)c3)nc(N3CCOCC3)c2cc1OC | 7.42 |  | 2.77 | 
COCCOc1cc2c(N3CCOCC3)nc(-c3cc(OC)cc(C(N)=O)c3)nc2cc1OC | 5.19 |  | 0.89 | 
COc1cc(C(N)=O)cc(-c2nc(N3CCOCC3)c3cc(OC)c(OCc4ccccc4)cc3n2)c1 | 10.3 |  | 6.45 | 
COc1cc(C(N)=O)cc(-c2nc(N3CCOCC3)c3cc(OC)c(OCCN4CCOCC4)cc3n2)c1 | 5.66 |  | 4.72 | 
CNC(=O)c1cccc(-c2nc(N3CCOCC3)c3cc(OC)c(OC)cc3n2)c1 | 6.2 |  | 2.52 | 
COc1cc(C(N)=O)cc(-c2nc(N3CCOCC3)c3cc(OC)c(OCC4CCOCC4)cc3n2)c1 | 8.52 |  | 3.14 | 
COc1cc2nc(-c3cccc(C(=O)N(C)C)c3)nc(N3CCOCC3)c2cc1OC | 5.01 |  | 4.73 | 
COc1cc2nc(-c3cc(OCc4ccccc4)cc(C(N)=O)c3)nc(N3CCOCC3)c2cc1OC | 6.93 |  | 3.83 | 

The next compounds have a lower IC50 (MCF7) than those just listed; values first:

IC50 (MCF7) [µM] | IC50 (A549) [µM] | SMILES | IC50 [1] [µM] | IC50 [2] [µM]
4.6 |  | COc1cc2nc(-c3ccc(C(N)=O)cc3)nc(N3CCOCC3)c2cc1OC | 1.25 | 
4.24 |  | COc1cc2nc(-c3ccc(Cl)c(C(N)=O)c3)nc(N3CCOCC3)c2cc1OC | 2.97 | 
3.61 |  | COc1cc2nc(-c3ccc(NC(C)=O)cc3)nc(N3CCOCC3)c2cc1OC | 1.09 | 
1.38 | 3.21 | COc1cc2nc(-c3cnc(N)nc3)nc(N3CCOCC3)c2cc1OC | 0.42 | 5
1.22 | 9.63 | COc1cc2nc(-c3ccc(OC)c(C(N)=O)c3)nc(N3CCOCC3)c2cc1OC | 0.47 | 1.9
